In ChEMBL document CHEMBL1146375, “Synthetic studies on novel benzimidazolopeptides with antimicrobial, cytotoxic and anthelmintic potential” (2007):
≈ marks a conversion by molar mass, not a printed value. Residues, ends and D or L forms follow the SMILES beside them. *: point of attachment. X2 = O=C(c1cc(-c2nc3ccc([N+](=O)[O-])cc3[nH]2)ccc1O)*

What was measured:
Trichophyton benhamiae [1] = assay: Antifungal activity against Trichophyton mentagrophytes MUCC 665 after 48 hrs by disc diffusion method; format: functional, Arthroderma benhamiae
Summary of the method: (§1)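 Agar well diffusion on plates inoculated with spore suspension in normal saline from cultures on Sabouraud's broth. Wells punched and loaded with test samples or griseofulvin at 10 mg mL^-1, with DMSO as negative control. Incubated 48 h at 37 °C.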

Eudrilus [2] = assay: Anthelmintic activity against Eudrilus sp. assessed as mean paralyzing time; format: functional
Summary of the method: (§2)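 Earthworms exposed to test suspensions at 2 mg mL^-1 (0.2% w/v), made by triturating compound with Tween 80 (0.5%) and distilled water, then mechanically stirred 30 min. Mebendazole suspension prepared alike as reference. Paralysis and death times recorded; death confirmed by no movement in 50 °C water. Means from triplicate sets.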

Pontoscolex corethrurus [3] = assay: Anthelmintic activity against Pontoscolex corethrurus ICARBC 408 assessed as mean death time; format: functional
Summary of the method: (§3)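 Earthworms exposed to test suspensions at 2 mg mL−1, prepared by triturating compound with Tween 80 (0.5%) and distilled water, stirring 30 min, then diluting to 0.2% w/v. Mebendazole suspension was made the same way. Death was confirmed by moving worms into 50 °C warm water and looking for movement. Mean death time (min) taken from triplicate sets.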

Escherichia coli [4] = assay: Antibacterial activity against Escherichia coli NCIM 2065 after 18 hrs by disc diffusion method; format: functional
Summary of the method: (§4)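 Modified Kirby-Bauer disc diffusion. Plates inoculated with spore suspension (about 6 × 10⁴ spores mL^-1). Sterile 6 mm paper discs carried test samples at 10 mg mL^-1; ciprofloxacin disc as reference, DMF disc as negative control. Plates held 18 h at 37 °C. Inhibition zone diameters (mm) averaged over triplicate sets.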

[5] = Growth inhibition of EAC cells at 62.5 ug/mL after 3 hrs; format: functional; details: Mus musculus, Ehrlich
Summary of the method: (§5)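 DLA and EAC cells passaged intraperitoneally in albino mice, harvested after 15–20 days and adjusted to 1 × 10⁶ cells/mL. Dilutions in Dulbecco's medium (500–31.25, some down to 3.91 µg/mL; 5-FU reference) mixed 1:1 with cells and held 3 h at 37 °C. Trypan blue exclusion gave % growth inhibition; CTC50 by graphical extrapolation.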

[6] = Anthelmintic activity against Megascoplex konkanensis ICARBC 211 assessed as mean death time; format: functional; summary of the method: as §2
[7] = Growth inhibition of EAC cells at 125 ug/mL after 3 hrs; format: functional; details: Mus musculus, Ehrlich; summary of the method: as §5
[8] = Growth inhibition of EAC cells at 500 ug/mL after 3 hrs; format: functional; details: Mus musculus, Ehrlich; summary of the method: as §5
[9] = Growth inhibition of DLA cells at 31.25 ug/mL after 3 hrs; format: functional; details: Mus musculus; summary of the method: as §5
[10] = Growth inhibition of DLA cells after 3 hrs; format: functional; details: Mus musculus; summary of the method: as §5
[11] = Growth inhibition of DLA cells at 500 ug/mL after 3 hrs; format: functional; details: Mus musculus; summary of the method: as §5
Candida albicans [12] = assay: Antifungal activity against Candida albicans MUCC 29 after 48 hrs by disc diffusion method; format: functional; summary of the method: as §1
Aspergillus niger = assay: Antifungal activity against Aspergillus niger MUCC 177 after 48 hrs by disc diffusion method; format: functional; summary of the method: as §1
[13] = Anthelmintic activity against Megascoplex konkanensis ICARBC 211 assessed as mean paralyzing time; format: functional; summary of the method: as §2
[14] = Growth inhibition of EAC cells at 250 ug/mL after 3 hrs; format: functional; details: Mus musculus, Ehrlich; summary of the method: as §5
Staphylococcus aureus [15] = assay: Antibacterial activity against Staphylococcus aureus NCIM 2079 after 18 hrs by tube dilution method; format: functional; details: NCIM 2079, 18 h
Summary of the method: (§6)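 Tube dilution MIC. Stock diluted in sterile broth to seven concentrations from 200 to 3.1 […]. Each tube inoculated with one loopful of test bacterium and incubated 18 h at 37 °C. MIC read from presence or absence of growth.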

Bacillus subtilis [16] = assay: Antibacterial activity against Bacillus subtilis NCIM 2063 after 18 hrs by tube dilution method; format: functional; details: NCIM 2063, 18 h; summary of the method: as §6
Staphylococcus aureus [17] = assay: Antibacterial activity against Staphylococcus aureus NCIM 2079 after 18 hrs by disc diffusion method; format: functional; summary of the method: as §4
Pontoscolex corethrurus [18] = assay: Anthelmintic activity against Pontoscolex corethrurus ICARBC 408 assessed as mean paralyzing time; format: functional; summary of the method: as §2
Pseudomonas aeruginosa [19] = assay: Antibacterial activity against Pseudomonas aeruginosa NCIM 2034 after 18 hrs by tube dilution method; format: functional; details: NCIM 2034, 18 h; summary of the method: as §6
Microsporum audouinii [20] = assay: Antifungal activity against Microsporum audouinii MUCC 545 after 48 hrs by tube dilution method; format: functional
Summary of the method: (§7)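 Tube dilution MIC as for bacteria (seven concentrations, 200–3.1 […]), with DMSO in place of DMF. Tubes inoculated with fungal culture and incubated 48 h at 37 °C. MIC read from presence or absence of growth.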

Trichophyton benhamiae [21] = assay: Antifungal activity against Trichophyton mentagrophytes MUCC 665 after 48 hrs by tube dilution method; format: functional, Arthroderma benhamiae; summary of the method: as §7
Microsporum audouinii [22] = assay: Antifungal activity against Microsporum audouinii MUCC 545 after 48 hrs by disc diffusion method; format: functional; summary of the method: as §1
Escherichia coli [23] = assay: Antibacterial activity against Escherichia coli NCIM 2065 after 18 hrs by tube dilution method; format: functional; details: NCIM 2065, 18 h
Bacillus subtilis [24] = assay: Antibacterial activity against Bacillus subtilis NCIM 2063 after 18 hrs by disc diffusion method; format: functional; summary of the method: as §4
Eudrilus [25] = assay: Anthelmintic activity against Eudrilus sp. assessed as mean death time; format: functional; summary of the method: as §3
Candida albicans [26] = assay: Antifungal activity against Candida albicans MUCC 29 after 48 hrs by tube dilution method; format: functional; summary of the method: as §7
[27] = Growth inhibition of DLA cells at 62.5 ug/mL after 3 hrs; format: functional; details: Mus musculus; summary of the method: as §5
[28] = Growth inhibition of EAC cells after 3 hrs; format: functional; details: Mus musculus, Ehrlich; summary of the method: as §5
[29] = Growth inhibition of DLA cells at 125 ug/mL after 3 hrs; format: functional; details: Mus musculus; summary of the method: as §5
[30] = Growth inhibition of EAC cells at 31.25 ug/mL after 3 hrs; format: functional; details: Mus musculus, Ehrlich; summary of the method: as §5
Pseudomonas aeruginosa [31] = assay: Antibacterial activity against Pseudomonas aeruginosa NCIM 2034 after 18 hrs by disc diffusion method; format: functional; summary of the method: as §4
[32] = Growth inhibition of DLA cells at 250 ug/mL after 3 hrs; format: functional; details: Mus musculus; summary of the method: as §5

Row | SMILES | inhibition zone (IZ) (Trichophyton benhamiae [1]) [mm] | Time (Eudrilus [2]) [min] | Time (Pontoscolex corethrurus [3]) [min] | inhibition zone (IZ) (Escherichia coli [4]) [mm] | inhibition at 62.5 µg/mL [5] [%] | TIME [6] [h] | inhibition at 125 µg/mL [7] [%] | inhibition at 500 µg/mL [8] [%] | inhibition at 31.25 µg/mL [9] [%] | CC50 [10] [µM] | inhibition at 500 µg/mL [11] [%] | inhibition zone (IZ) (Candida albicans [12]) [mm] | inhibition zone (IZ) (Aspergillus niger) [mm] | TIME [13] [h] | inhibition at 250 µg/mL [14] [%] | MIC (Staphylococcus aureus [15]) [µg/mL] | MIC (Bacillus subtilis [16]) [µg/mL] | inhibition zone (IZ) (Staphylococcus aureus [17]) [mm] | Time (Pontoscolex corethrurus [18]) [min] | MIC (Pseudomonas aeruginosa [19]) [µg/mL] | other results
1 | CC(C)[C@H](NC(=O)c1cc(-c2nc3ccc([N+](=O)[O-])cc3[nH]2)ccc1O)C(=O)N[C@@H](Cc1ccccc1)C(=O)N[C@@H](Cc1cnc[nH]1)C(=O)O | 13 | 11.55 | 22.79 | 16 | 3.57 | 0.326 | 7.14 | 10.7 | 10.5 | > 718 | 42.1 | 19 | 19 | 0.174 | 7.14 | 12.5 (≈ 18.3 µM) | 6 (≈ 8.79 µM) | 11 | 11.87 | 12.5 (≈ 18.3 µM) | MIC (Microsporum audouinii [20]): 12.5 µg/mL (≈ 18.3 µM); MIC (Trichophyton benhamiae [21]): 6 µg/mL (≈ 8.79 µM); inhibition zone (IZ) (Microsporum audouinii [22]): 12 mm; MIC (Escherichia coli [23]): 12.5 µg/mL (≈ 18.3 µM); inhibition zone (IZ) (Bacillus subtilis [24]): 13 mm; Time (Eudrilus [25]): 21.72 min; MIC (Candida albicans [26]): 6 µg/mL (≈ 8.79 µM); inhibition at 62.5 µg/mL [27]: 21%; CC50 [28]: > 718 µM; inhibition at 125 µg/mL [29]: 26.3%; inhibition at 31.25 µg/mL [30]: 3.57%; inhibition zone (IZ) (Pseudomonas aeruginosa [31]): 24 mm; inhibition at 250 µg/mL [32]: 28.9%
2 | Cc1cc2nc(-c3ccc(C(=O)N[C@@H](Cc4cnc[nH]4)C(=O)N[C@@H](Cc4ccc(O)cc4)C(=O)O)cc3)[nH]c2cc1C | 16 | 13.44 | 29.02 | 17 | 3.57 | 0.37 | 7.14 | 10.7 | 13.2 | > 883 | 26.3 | 17 | 17 | 0.226 | 7.14 | 12.5 (≈ 22.1 µM) | 6 (≈ 10.6 µM) | 11 | 17.47 | 12.5 (≈ 22.1 µM) | MIC (Microsporum audouinii [20]): 25 µg/mL (≈ 44.1 µM); MIC (Trichophyton benhamiae [21]): 6 µg/mL (≈ 10.6 µM); inhibition zone (IZ) (Microsporum audouinii [22]): 10 mm; MIC (Escherichia coli [23]): 25 µg/mL (≈ 44.1 µM); inhibition zone (IZ) (Bacillus subtilis [24]): 13 mm; Time (Eudrilus [25]): 23.08 min; MIC (Candida albicans [26]): 12.5 µg/mL (≈ 22.1 µM); inhibition at 62.5 µg/mL [27]: 10.5%; CC50 [28]: > 883 µM; inhibition at 125 µg/mL [29]: 21%; inhibition at 31.25 µg/mL [30]: 3.57%; inhibition zone (IZ) (Pseudomonas aeruginosa [31]): 23 mm; inhibition at 250 µg/mL [32]: 18.4%
3 | COC(=O)CNC(=O)[C@H](CC(C)C)NC(=O)[C@@H]1CCCN1C(=O)[C@H](Cc1cnc[nH]1)NC(=O)c1cc(-c2nc3ccc([N+](=O)[O-])cc3[nH]2)ccc1O (X2-HPLG-OMe) | 15 | 11.23 | 21.72 | 14 | 7.14 | 0.334 | 10.7 | 28.7 | 28.7 | > 697 | 39.5 | 20 | 17 | 0.188 | 21.4 | 12.5 (≈ 17.4 µM) | 6 (≈ 8.36 µM) | 10 | 13.76 | 6 (≈ 8.36 µM) | MIC (Microsporum audouinii [20]): 6 µg/mL (≈ 8.36 µM); MIC (Trichophyton benhamiae [21]): 6 µg/mL (≈ 8.36 µM); inhibition zone (IZ) (Microsporum audouinii [22]): 12 mm; MIC (Escherichia coli [23]): 12.5 µg/mL (≈ 17.4 µM); inhibition zone (IZ) (Bacillus subtilis [24]): 14 mm; Time (Eudrilus [25]): 20.33 min; MIC (Candida albicans [26]): 6 µg/mL (≈ 8.36 µM); inhibition at 62.5 µg/mL [27]: 15.8%; CC50 [28]: > 697 µM; inhibition at 125 µg/mL [29]: 23.7%; inhibition at 31.25 µg/mL [30]: 3.57%; inhibition zone (IZ) (Pseudomonas aeruginosa [31]): 24 mm; inhibition at 250 µg/mL [32]: 31.6%
4 | O=C(O)[C@@H]1CCCN1C(=O)[C@@H]1CCCN1C(=O)[C@@H]1CCCN1C(=O)c1cc(-c2nc3ccc([N+](=O)[O-])cc3[nH]2)ccc1O | 17 | 26.54 | 40.2 | 17 | 7.14 | 0.567 | 10.7 | 28.7 | 18.4 | 332 | 65.8 | 24 | 17 | 0.418 | 21.4 | 12.5 (≈ 21.2 µM) | 6 (≈ 10.2 µM) | 11 | 30.52 | 6 (≈ 10.2 µM) | MIC (Microsporum audouinii [20]): 6 µg/mL (≈ 10.2 µM); MIC (Trichophyton benhamiae [21]): 12.5 µg/mL (≈ 21.2 µM); inhibition zone (IZ) (Microsporum audouinii [22]): 13 mm; MIC (Escherichia coli [23]): 25 µg/mL (≈ 42.3 µM); inhibition zone (IZ) (Bacillus subtilis [24]): 14 mm; Time (Eudrilus [25]): 37.23 min; MIC (Candida albicans [26]): 6 µg/mL (≈ 10.2 µM); inhibition at 62.5 µg/mL [27]: 34.2%; CC50 [28]: > 847 µM; inhibition at 125 µg/mL [29]: 47.4%; inhibition at 31.25 µg/mL [30]: 3.57%; inhibition zone (IZ) (Pseudomonas aeruginosa [31]): 28 mm; inhibition at 250 µg/mL [32]: 52.6%
